# Laboratory results as given in ChEMBL document CHEMBL1142242, “Indanylacetic acid derivatives carrying 4-thiazolyl-phenoxy tail groups, a new class of potent PPAR alpha/gamma/delta pan agonists: synthesis, structure-activity relationship, and in vivo efficacy” (J Med Chem, 2007).
# Active and inactive are the calls of the source. The calls are words filed in the database; no cut-off is given here.
# What was measured:
# Rattus norvegicus = test: Reduction of FFA level in ZDF rat at 10 mg/kg, po after 21 days; format: functional, organism-based; set-up: dose 10 mg/kg
# Outline: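 Male ZDF rats, on chow 4-8 weeks to confirm hyperglycemia, grouped by equal baseline blood glucose; oral dosing once daily for 21 days in 0.5% methylcellulose in water; bled ~24 h after last dose; plasma FFA measured.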
# Mus musculus [1] = test: Reduction of blood glucose level in orally dosed db/db mouse at 1 mg/kg after 8 days; format: functional, organism-based; set-up: dose 1 mg/kg
# Outline: (§1)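 Female db/db mice, on chow 3-4 weeks to confirm hyperglycemia, grouped by equal baseline blood glucose; oral dosing once daily in 0.5% methylcellulose in water; blood glucose by analyzer ~24 h after last dose; percent change vs vehicle = ((Tf/Ti)/(Vf/Vi) − 1) × 100.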
# Mus musculus [2] = test: Reduction of blood glucose level in orally dosed db/db mouse at 10 mg/kg after 8 days; format: functional, organism-based; set-up: dose 10 mg/kg; outline: as §1
# Mus musculus [3] = test: Reduction of blood glucose level in orally dosed db/db mouse at 3 mg/kg after 8 days; format: functional, organism-based; set-up: dose 3 mg/kg; outline: as §1
# [4] = target: T1, Peroxisome proliferator-activated receptor alpha (Homo sapiens, UniProt Q07869); test: Agonist activity at human PPAR alpha by FRET assay; format: functional
# T1 sequence (Q07869 whole entry): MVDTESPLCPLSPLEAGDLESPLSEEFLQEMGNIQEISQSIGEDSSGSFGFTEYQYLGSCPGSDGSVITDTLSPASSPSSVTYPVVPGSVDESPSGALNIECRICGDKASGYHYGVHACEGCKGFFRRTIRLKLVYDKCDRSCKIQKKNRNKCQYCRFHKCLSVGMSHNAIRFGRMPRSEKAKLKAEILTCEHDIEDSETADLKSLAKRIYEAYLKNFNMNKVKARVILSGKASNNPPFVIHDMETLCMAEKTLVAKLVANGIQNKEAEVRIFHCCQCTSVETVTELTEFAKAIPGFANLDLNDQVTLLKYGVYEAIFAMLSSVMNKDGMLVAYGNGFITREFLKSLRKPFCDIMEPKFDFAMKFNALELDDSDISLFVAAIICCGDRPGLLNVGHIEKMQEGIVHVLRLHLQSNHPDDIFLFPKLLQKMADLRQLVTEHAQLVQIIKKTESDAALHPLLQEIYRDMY
# Outline: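 Human PPARα ligand binding domain (GST-tagged) association with biotin-labeled co-activator CBP; Eu-labeled anti-GST antibody and streptavidin-APC; incubated 2 h at rt in buffer with or without compound; fluorescence read at 615 or 655 nm emission, 340 nm excitation.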
# [5] = target: T2, Peroxisome proliferator-activated receptor delta (Homo sapiens, UniProt Q03181); test: Agonist activity at human PPAR delta by FRET assay; format: functional
# T2 sequence (Q03181 whole entry): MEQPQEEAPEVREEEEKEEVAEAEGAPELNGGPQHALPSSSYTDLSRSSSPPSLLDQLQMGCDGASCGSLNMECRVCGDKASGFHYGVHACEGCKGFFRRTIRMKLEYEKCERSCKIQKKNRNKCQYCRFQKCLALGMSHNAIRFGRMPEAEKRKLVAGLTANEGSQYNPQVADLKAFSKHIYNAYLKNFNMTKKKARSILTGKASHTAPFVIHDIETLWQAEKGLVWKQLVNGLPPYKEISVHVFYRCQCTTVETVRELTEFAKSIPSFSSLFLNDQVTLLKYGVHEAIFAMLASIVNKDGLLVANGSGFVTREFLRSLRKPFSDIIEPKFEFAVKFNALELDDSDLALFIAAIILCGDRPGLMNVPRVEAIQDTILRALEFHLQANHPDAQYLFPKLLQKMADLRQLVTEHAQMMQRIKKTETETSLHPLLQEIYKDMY
# [6] = target: T3, Peroxisome proliferator-activated receptor gamma (Mus musculus, UniProt P37238); test: Agonist activity at PPAR gamma in mouse 3T3L1 cells assessed as increase in insulin receptor by IRBA; format: functional, cell-based, 3T3-L1
# T3 sequence (P37238 whole entry): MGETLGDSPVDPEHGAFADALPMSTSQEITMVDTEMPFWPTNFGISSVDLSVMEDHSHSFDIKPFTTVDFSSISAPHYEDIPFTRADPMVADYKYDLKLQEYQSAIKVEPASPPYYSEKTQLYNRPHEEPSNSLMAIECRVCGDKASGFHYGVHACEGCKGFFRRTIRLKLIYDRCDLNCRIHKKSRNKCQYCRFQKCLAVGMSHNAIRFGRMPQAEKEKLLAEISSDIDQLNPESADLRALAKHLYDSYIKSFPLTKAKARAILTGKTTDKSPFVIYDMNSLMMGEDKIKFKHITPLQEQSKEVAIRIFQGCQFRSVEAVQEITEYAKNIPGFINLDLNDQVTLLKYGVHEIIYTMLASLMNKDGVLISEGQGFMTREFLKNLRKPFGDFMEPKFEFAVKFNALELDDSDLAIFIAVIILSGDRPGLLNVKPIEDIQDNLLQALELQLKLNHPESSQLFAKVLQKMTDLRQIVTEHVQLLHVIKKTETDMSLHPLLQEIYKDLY
# [7] = Aqueous solubility of the compound; format: physicochemical
# [8] = target: T2, Peroxisome proliferator-activated receptor delta; test: Agonist activity at human PPAR delta expressed in CV1 cells by GAL4 transactivation assay
# Cytochrome P450 2C9 = Cytochrome P450 2C9 (Homo sapiens, UniProt P11712); test: Inhibition of CYP2C9; format: ADME
# [9] = Aqueous solubility at pH 6.8; format: physicochemical
# [10] = target: Peroxisome proliferator-activated receptor alpha (Mus musculus, UniProt P23204); test: (§2) Agonist activity at mouse PPAR alpha; format: functional
# [11] = target: T4, Peroxisome proliferator-activated receptor alpha (Mus musculus) (UniProt P23204); test: as §2; format: functional
# T4 sequence (whole entry): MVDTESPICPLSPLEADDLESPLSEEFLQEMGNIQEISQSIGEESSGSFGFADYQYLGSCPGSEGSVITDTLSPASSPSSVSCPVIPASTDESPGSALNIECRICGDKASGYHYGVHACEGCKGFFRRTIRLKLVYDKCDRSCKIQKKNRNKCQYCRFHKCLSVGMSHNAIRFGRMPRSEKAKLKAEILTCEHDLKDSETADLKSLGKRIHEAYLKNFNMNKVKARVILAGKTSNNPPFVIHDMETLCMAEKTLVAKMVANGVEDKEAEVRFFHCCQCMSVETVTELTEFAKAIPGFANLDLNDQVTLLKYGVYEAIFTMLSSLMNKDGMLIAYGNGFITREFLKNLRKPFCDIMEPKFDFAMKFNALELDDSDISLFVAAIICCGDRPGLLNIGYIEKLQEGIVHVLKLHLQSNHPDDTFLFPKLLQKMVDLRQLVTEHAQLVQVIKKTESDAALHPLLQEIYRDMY
# Cytochrome P450 3A4 = Cytochrome P450 3A4 (Homo sapiens, UniProt P08684); test: Inhibition of CYP3A4; format: ADME
# Outline: (§3)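 Enzyme assays per CYP isoform (1A2, 2C8, 2D6, 3A4), with turnover of an appropriate fluorescent substrate as read-out; IC₅₀ reported.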
# [12] = target: PPAR gamma (Homo sapiens); test: Agonist activity at human PPAR gamma expressed in human preadipocytes assessed as increase in insulin receptor by IRBA
# [13] = target: T1, Peroxisome proliferator-activated receptor alpha; test: (§4) Agonist activity at human PPAR alpha expressed in CV1 cells by GAL4 transactivation assay; format: functional, cell-based, CV-1
# Outline: (§5)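 CV-1 cells plated, grown overnight at 37 °C in 5% CO₂, then transfected with GAL4-fused human PPARα ligand binding domain, pFR-LUC and pRL-SV40 reporter DNAs by lipofection. After a further overnight incubation, cells were exposed to compound or vehicle overnight. Activity was read as dual-luciferase reporter signal.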
# [14] = target: T5, Peroxisome proliferator-activated receptor alpha (Homo sapiens) (UniProt Q07869); test: as §4; format: functional, cell-based; settings: CV-1; outline: as §5
# T5 sequence (whole entry): T1 sequence (Q07869 whole entry)
# Cytochrome P450 2D6 = Cytochrome P450 2D6 (Homo sapiens, UniProt P10635); test: Inhibition of CYP2D6; format: ADME; outline: as §3
# [15] = Cmax in mouse at 10 mg/kg, po; format: ADME, organism-based; set-up: dose 10 mg/kg, route oral; settings: in vivo
# Outline: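 Mice dosed orally in 0.5% methylcellulose vehicle; plasma Cmax reported.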
# Cytochrome P450 2C8 = Cytochrome P450 2C8 (Homo sapiens, UniProt P10632); test: Inhibition of CYP2C8; format: ADME; outline: as §3
# Androgen receptor = Androgen receptor (Homo sapiens, UniProt P10275); test: Displacement of [3H]dihydrotestosterone from human recombinant androgen receptor expressed in SF9 baculovirus cells
# Cytochrome P450 1A2 = Cytochrome P450 1A2 (Homo sapiens, UniProt P05177); test: Inhibition of CYP1A2; format: ADME; outline: as §3
# Progesterone receptor = Progesterone receptor (Homo sapiens, UniProt P06401); test: Displacement of [3H]progesterone from progesterone receptor in T47D cells; format: cell-based
# Outline: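 Cytosol from T47D cells incubated overnight at 4 °C with ³H-progesterone at 10 nM final, with or without compound. DMSO defined total binding and 1 µM unlabelled progesterone defined nonspecific binding. Bound and free ligand were separated on a spin plate, and the flow-through was counted by scintillation.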
# Glucocorticoid receptor = Glucocorticoid receptor (Homo sapiens, UniProt P04150); test: Displacement of [H]dexamethaxone from glucocorticoid receptor in HUH cells; format: cell-based
# Estrogen receptor = Estrogen receptor (Mus musculus, UniProt O08537+P19785); test: Displacement of [3H]O-estradiol from ER in Swiss mouse uteri; format: protein assay
# [16] = target: Peroxisome proliferator-activated receptor delta (Mus musculus, UniProt P35396); test: Agonist activity at mouse PPAR delta
# Chain of Peroxisome proliferator-activated receptor delta (Mus musculus, UniProt P35396) (P35396 whole entry): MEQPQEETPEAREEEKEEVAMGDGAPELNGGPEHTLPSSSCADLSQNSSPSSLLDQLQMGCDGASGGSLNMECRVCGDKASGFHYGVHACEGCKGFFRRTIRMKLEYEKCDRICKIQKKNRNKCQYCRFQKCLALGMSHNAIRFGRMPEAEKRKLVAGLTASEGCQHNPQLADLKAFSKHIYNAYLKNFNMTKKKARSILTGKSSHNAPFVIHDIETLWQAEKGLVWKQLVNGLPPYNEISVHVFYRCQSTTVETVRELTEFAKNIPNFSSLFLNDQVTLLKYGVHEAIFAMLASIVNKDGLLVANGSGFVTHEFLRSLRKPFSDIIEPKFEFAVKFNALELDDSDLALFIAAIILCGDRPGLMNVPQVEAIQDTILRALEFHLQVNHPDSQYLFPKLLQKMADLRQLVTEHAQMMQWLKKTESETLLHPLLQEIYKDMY
# Chain of Glucocorticoid receptor (P04150 whole entry): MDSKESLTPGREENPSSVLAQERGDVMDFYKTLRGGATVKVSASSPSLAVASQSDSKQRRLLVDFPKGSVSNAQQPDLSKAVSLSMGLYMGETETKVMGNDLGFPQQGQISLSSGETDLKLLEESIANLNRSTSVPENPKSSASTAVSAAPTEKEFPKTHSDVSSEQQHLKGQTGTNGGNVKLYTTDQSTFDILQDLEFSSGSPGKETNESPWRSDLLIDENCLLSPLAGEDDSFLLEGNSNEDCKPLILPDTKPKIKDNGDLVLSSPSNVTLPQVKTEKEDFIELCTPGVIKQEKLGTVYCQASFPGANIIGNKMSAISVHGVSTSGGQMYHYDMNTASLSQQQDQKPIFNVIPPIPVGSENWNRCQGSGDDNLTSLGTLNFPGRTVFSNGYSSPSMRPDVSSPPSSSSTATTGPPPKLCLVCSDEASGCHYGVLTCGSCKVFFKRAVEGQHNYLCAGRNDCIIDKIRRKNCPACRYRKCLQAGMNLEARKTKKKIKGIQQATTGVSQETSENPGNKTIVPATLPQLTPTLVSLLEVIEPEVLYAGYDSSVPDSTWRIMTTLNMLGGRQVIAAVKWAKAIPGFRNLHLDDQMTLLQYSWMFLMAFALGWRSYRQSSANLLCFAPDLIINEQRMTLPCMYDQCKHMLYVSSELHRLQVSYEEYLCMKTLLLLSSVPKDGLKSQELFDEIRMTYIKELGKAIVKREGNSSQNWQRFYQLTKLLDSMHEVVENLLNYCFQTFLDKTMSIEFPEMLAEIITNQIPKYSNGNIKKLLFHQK
# Chain of Androgen receptor (P10275 whole entry): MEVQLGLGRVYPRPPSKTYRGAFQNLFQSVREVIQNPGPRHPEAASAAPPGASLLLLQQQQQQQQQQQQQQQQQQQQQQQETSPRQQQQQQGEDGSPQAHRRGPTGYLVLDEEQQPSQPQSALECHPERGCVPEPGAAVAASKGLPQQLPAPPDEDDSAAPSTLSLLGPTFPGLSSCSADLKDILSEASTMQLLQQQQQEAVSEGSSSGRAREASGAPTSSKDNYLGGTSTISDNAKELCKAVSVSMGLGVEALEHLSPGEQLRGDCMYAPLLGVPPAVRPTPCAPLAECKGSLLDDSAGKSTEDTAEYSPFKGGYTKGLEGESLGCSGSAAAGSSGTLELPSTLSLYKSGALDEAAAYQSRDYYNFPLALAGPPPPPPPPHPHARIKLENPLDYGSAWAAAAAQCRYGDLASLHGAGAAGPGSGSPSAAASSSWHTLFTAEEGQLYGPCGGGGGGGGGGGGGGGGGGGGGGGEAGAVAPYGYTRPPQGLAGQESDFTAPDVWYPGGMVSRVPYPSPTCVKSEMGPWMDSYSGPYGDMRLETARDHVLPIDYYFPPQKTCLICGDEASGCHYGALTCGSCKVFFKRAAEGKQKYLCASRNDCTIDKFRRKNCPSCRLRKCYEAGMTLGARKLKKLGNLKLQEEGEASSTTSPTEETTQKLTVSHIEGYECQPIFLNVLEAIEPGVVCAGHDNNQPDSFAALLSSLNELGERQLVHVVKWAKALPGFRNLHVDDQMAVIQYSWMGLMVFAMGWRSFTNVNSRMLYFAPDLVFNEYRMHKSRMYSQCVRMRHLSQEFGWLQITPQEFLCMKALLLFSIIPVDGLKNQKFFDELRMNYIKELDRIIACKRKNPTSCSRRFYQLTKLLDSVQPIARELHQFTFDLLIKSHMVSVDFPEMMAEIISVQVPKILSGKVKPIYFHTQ
# Chain of Cytochrome P450 2C9 (P11712 whole entry): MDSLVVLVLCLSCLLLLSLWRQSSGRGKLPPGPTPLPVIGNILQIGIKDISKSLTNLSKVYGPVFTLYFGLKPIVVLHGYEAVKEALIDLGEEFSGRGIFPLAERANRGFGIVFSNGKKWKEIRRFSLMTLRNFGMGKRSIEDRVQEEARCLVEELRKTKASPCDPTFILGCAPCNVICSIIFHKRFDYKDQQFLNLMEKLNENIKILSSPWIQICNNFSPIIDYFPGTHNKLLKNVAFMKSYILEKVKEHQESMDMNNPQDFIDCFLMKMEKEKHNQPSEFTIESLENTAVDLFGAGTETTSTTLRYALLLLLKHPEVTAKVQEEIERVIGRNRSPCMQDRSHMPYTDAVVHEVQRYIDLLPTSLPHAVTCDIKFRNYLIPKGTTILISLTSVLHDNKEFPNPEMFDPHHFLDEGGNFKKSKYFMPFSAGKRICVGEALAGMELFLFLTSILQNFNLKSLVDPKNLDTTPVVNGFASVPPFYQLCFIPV
# Chain of Cytochrome P450 2C8 (P10632 whole entry): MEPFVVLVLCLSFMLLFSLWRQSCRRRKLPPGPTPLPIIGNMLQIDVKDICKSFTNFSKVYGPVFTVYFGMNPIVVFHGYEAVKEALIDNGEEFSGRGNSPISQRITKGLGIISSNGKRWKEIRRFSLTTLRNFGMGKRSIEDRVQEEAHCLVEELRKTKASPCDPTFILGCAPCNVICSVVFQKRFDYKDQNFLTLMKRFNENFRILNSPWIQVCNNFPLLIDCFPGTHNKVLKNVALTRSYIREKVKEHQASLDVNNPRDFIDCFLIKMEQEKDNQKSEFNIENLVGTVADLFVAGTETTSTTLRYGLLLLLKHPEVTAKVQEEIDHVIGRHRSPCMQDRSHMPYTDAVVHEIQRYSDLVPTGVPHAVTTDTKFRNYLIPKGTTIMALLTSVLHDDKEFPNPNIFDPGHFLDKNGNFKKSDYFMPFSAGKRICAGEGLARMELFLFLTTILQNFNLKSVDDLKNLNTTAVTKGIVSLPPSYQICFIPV
# Chain of Progesterone receptor (P06401 whole entry): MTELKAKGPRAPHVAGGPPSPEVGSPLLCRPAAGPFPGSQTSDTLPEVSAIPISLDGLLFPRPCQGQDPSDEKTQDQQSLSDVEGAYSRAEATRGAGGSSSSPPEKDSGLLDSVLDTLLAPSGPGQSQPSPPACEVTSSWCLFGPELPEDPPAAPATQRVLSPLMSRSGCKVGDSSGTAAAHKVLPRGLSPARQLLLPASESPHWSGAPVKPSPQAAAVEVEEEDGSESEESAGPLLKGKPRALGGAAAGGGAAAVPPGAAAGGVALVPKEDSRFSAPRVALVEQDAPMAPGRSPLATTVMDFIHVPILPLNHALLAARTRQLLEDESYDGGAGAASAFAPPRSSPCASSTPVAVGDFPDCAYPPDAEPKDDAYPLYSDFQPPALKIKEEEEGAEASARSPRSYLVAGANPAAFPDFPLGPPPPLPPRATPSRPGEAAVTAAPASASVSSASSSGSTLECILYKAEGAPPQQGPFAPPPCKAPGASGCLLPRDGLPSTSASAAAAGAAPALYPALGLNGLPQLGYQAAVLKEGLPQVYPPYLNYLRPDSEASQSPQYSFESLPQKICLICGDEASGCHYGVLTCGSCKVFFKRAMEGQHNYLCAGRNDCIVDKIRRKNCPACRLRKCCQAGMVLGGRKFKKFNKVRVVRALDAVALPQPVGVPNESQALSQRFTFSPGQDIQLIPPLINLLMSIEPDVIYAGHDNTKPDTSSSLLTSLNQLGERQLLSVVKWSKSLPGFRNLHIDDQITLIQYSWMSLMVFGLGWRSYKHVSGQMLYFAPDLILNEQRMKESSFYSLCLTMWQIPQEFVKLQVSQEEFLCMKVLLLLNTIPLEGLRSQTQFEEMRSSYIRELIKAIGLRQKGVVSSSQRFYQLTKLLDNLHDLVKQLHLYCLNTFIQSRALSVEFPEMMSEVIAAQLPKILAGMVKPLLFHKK
# Chain of Cytochrome P450 3A4 (P08684 whole entry, canonical isoform): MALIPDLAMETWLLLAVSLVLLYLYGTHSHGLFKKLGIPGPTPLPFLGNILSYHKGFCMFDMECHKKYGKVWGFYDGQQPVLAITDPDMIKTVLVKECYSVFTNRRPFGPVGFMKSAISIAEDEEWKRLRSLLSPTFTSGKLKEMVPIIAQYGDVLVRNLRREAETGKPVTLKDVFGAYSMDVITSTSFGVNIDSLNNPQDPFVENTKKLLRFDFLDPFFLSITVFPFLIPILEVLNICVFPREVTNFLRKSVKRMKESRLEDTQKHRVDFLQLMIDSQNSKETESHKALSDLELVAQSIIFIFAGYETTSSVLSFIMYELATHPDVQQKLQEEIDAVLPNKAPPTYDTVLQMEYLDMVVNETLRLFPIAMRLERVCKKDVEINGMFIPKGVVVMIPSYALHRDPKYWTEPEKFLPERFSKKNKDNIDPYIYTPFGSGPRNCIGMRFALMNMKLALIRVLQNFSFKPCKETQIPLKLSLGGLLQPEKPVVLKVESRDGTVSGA
# Chain of Cytochrome P450 2D6 (P10635 whole entry): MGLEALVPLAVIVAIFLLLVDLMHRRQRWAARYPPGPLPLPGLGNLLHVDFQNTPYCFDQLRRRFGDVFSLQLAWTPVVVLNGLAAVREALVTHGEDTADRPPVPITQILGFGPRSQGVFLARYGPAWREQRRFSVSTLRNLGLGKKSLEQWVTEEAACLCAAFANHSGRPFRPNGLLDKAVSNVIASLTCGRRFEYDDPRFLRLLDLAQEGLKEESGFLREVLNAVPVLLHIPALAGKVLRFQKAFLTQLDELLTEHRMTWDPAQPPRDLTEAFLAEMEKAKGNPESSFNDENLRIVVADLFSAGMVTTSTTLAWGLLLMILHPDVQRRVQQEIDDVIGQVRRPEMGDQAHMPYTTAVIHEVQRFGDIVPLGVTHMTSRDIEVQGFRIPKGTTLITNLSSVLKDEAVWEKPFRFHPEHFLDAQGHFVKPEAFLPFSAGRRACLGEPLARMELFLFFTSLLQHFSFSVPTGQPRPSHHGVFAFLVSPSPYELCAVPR
compound,measurement,setting,value
CN(CCOc1ccc(CC2SC(=O)NC2=O)cc1)c1ccccn1 (centres undefined),Activity,Rattus norvegicus,Active
same,Activity,Mus musculus [1],Dose-dependent effect
same,Activity,Mus musculus [2],Dose-dependent effect
same,Activity,Mus musculus [3],Dose-dependent effect
CCCc1c(OCCCOc2ccc3c(c2)CC[C@H]3CC(=O)O)ccc2c(C(F)(F)F)noc12,EC50,[4],192 nM
same,EC50,[5],6 nM
same,EC50,[6],42 nM
same,solubility,[7],< 1 µM
CCCc1cc(-c2nc3c(s2)CCCC3)ccc1OCCCOc1ccc2c(c1)CC[C@H]2CC(=O)O,EC50,[8],2.6 nM
same,IC50,Cytochrome P450 2C9,> 10000 nM
same,solubility,[9],< 5 µM
same,EC50,[10],7700 nM
same,Activity,[11],79%
same,IC50,Cytochrome P450 3A4,> 10000 nM
same,EC50,[12],81 nM
same,EC50,[4],43 nM
same,EC50,[13],5 nM
same,Activity,[14],100%
same,IC50,Cytochrome P450 2D6,> 10000 nM
same,Cmax,[15],5.1 µM
same,EC50,[5],1.9 nM
same,EC50,[6],12 nM
same,IC50,Cytochrome P450 2C8,> 10000 nM
same,EC50,Androgen receptor,> 10000 nM
same,IC50,Cytochrome P450 1A2,> 10000 nM
same,EC50,Progesterone receptor,> 10000 nM
same,EC50,Glucocorticoid receptor,> 10000 nM
same,EC50,Estrogen receptor,> 10000 nM
same,EC50,[16],8.6 nM
